Data on ten compounds can be found in ChEMBL document CHEMBL4190200, “Inhibition Potential of Cycloartane-Type Glycosides from the Roots of Cimicifuga dahurica against Soluble Epoxide Hydrolase” (J Nat Prod, 2017).

Active and inactive are the calls of the source. The calls are words filed in the database; no cut-off is given here.

Test [1] deals with T1, Bifunctional epoxide hydrolase 2 (Homo sapiens) (UniProt P34913).
T1 sequence (whole entry): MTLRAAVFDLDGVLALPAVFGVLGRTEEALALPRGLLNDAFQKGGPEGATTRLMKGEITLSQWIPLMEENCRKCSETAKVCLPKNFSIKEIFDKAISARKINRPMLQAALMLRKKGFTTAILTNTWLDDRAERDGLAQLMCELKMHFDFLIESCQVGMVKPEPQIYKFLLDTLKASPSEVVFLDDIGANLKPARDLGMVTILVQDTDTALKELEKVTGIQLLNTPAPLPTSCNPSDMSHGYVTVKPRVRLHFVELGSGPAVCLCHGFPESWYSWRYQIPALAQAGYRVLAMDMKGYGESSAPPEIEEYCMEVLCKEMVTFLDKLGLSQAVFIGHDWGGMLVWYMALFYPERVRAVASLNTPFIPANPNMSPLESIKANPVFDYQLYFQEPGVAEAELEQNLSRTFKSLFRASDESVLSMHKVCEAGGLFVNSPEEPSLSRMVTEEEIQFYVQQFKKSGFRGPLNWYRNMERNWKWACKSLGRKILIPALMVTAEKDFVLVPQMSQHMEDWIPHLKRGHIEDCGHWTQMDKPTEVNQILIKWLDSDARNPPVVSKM
Kind of test: Non-competitive inhibition of soluble epoxide hydrolase (unknown origin) using PHOME as substrate measured for 1 hr by Lineweaver-Burk plot analysis.

The target of test [2] is T2, Bifunctional epoxide hydrolase 2 (Homo sapiens, UniProt P34913).
T2 sequence (P34913 whole entry): T1 sequence (whole entry)
Kind of test: Inhibition of soluble epoxide hydrolase (unknown origin) using PHOME as substrate measured for 1 hr by fluorescence assay.

Test [3] concerns the target T1, Bifunctional epoxide hydrolase 2 (Homo sapiens). Briefly: Inhibition of soluble epoxide hydrolase (unknown origin) using PHOME as substrate at 100 uM measured for 1 hr by fluorescence assay relative to control. The method in brief: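 sEH (31.6 ng/mL) mixed with compound in MeOH in 25 mM Bis-Tris-HCl, pH 7.0, with 0.1 mg/mL BSA; 40 μM PHOME substrate (stock added) started the reaction at 37 °C. Fluorescence read at ex 330/em 465 nm for 1 h. Activity (%) taken from the signal change between 0 and 40 min, relative to the uninhibited control. Positive control AUDA.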

Test [4] shares this target. Kind of test: Competitive inhibition of soluble epoxide hydrolase (unknown origin) using PHOME as substrate measured for 1 hr by Lineweaver-Burk plot analysis.
The target is the same in test [5]. Kind of test: Mixed inhibition of soluble epoxide hydrolase (unknown origin) using PHOME as substrate measured for 1 hr by Lineweaver-Burk plot analysis.

Take `C[C@@H]1C[C@H]2O[C@]3(O[C@H]2C(C)(C)O)[C@H]1[C@@]1(C)[C@H](O)C[C@@]24C[C@@]25CC[C@H](O[C@@H]2OC[C@@H](O)[C@H](O)[C@H]2O)C(C)(C)[C@@H]5CC=C4[C@]1(C)[C@H]3O`: the inhibition result in test [1] was “Active”. In test [2], this compound gave an IC50 of 18.5 µM. This compound also gave an inhibition in test [3] of 61.9%.
In turn, `CC(=O)OC(C)(C)[C@H]1O[C@@]23O[C@@H]1C[C@@H](C)[C@@H]2[C@@]1(C)CC[C@@]24C[C@@]25CC[C@H](O[C@@H]2OC[C@@H](O)[C@H](O)[C@H]2O)C(C)(C)[C@@H]5CC=C4[C@]1(C)[C@H]3O` showed a half-maximal inhibitory concentration (IC50) in test [2] of 24 µM. Besides, the inhibition mode entry in test [4] is “Active”. In test [3], the inhibition was determined as 76.7%.
`CC(=O)O[C@H]1[C@H](O[C@H]2CC[C@]34C[C@]35CC[C@]3(C)[C@H]6[C@H](C)C[C@H]7O[C@@]6(O[C@H]7C(C)(C)O)[C@H](O)[C@@]3(C)C5=CC[C@H]4C2(C)C)OC[C@@H](O)[C@@H]1O` came in with an IC50 in test [2] of 60.9 µM. Moreover, the inhibition in test [3] amounted to 64.9%.
Regarding `COC(C)(C)[C@H]1O[C@@]23O[C@@H]1C[C@@H](C)[C@@H]2[C@@]1(C)CC[C@@]24C[C@@]25CC[C@H](O[C@@H]2OC[C@@H](O)[C@H](O)[C@H]2O)C(C)(C)[C@@H]5CC=C4[C@]1(C)[C@H]3O`, in test [2], the IC50 came out at 0.4 µM. The inhibition mode entry in test [4] is “Active”. The compound also showed an inhibition in test [3] of 75.6%.
In the case of `C[C@@H]1C[C@]23OCC(C)(O)[C@H]2O[C@@]2(O3)[C@H]1[C@@]1(C)CC[C@@]34C[C@@]35CC[C@H](O[C@@H]3OC[C@@H](O)[C@H](O)[C@H]3O)C(C)(C)[C@@H]5CC=C4[C@]1(C)[C@H]2O` (some centres undefined), the inhibition entry in test [5] is “Active”. Further, the half-inhibitory concentration (IC50) in test [2] is 14.6 µM. This compound also yielded an inhibition in test [3] of 63.2%.
Compound `C[C@@H]1C[C@H]([C@@H](O)C(C)(C)O)O[C@]2(O)[C@H]1[C@@]1(C)CC[C@@]34C[C@@]35CC[C@H](O[C@@H]3OC[C@@H](O)[C@H](O)[C@H]3O)C(C)(C)[C@@H]5CC=C4[C@]1(C)[C@H]2O` had a half-inhibitory concentration (IC50) in test [2] of 10.7 µM. The inhibition mode result in test [4] is “Active”. Also, the inhibition in test [3] amounted to 84.8%.
With `CC(=O)O[C@H](C[C@@H](C)[C@H]1C(=O)[C@H](O)[C@@]2(C)C3=CC[C@H]4C(C)(C)[C@@H](O[C@@H]5OC[C@@H](O)[C@H](O)[C@H]5O)CC[C@@]45C[C@@]35CC[C@]12C)[C@@H](O)C(C)(C)O`, the inhibition result in test [1] was “Active”. Further, the IC50 in test [2] was found to be 5.2 µM. Further, the inhibition in test [3] turned out to be 72.4%.
In the case of `CC(=O)O[C@H]([C@H]1C[C@@H](C)[C@H]2[C@@](O)(O1)[C@H](O)[C@@]1(C)[C@@H]3CC[C@H]4C(C)(C)[C@@H](O[C@@H]5OC[C@@H](O)[C@H](O)[C@H]5O)CC[C@@]45C[C@@]35CC[C@]21C)C(C)(C)O`, in test [2], the midpoint of inhibition, the IC50, lay at 0.4 µM. The inhibition mode entry in test [4] was “Active”. Besides, the inhibition in test [3] turned out to be 66.1%.
Regarding `C[C@@H]1CC(=O)[C@H](O)[C@]2(O)[C@H]1[C@@]1(C)CC[C@@]34C[C@@]35CC[C@H](O[C@@H]3OC[C@@H](O)[C@H](O)[C@H]3O)C(C)(C)[C@@H]5CC=C4[C@]1(C)[C@H]2O`, the inhibition result in test [1] was “Active”. Further, the half-maximal inhibitory concentration (IC50) in test [2] is 8.6 µM. Besides, the inhibition in test [3] is 69.6%.
Compound `C[C@H]1[C@H]2[C@@H](O[C@@]3(O)[C@@H]1OC(C)(C)[C@H]3O)[C@H](O)[C@@]1(C)[C@@H]3CC[C@H]4C(C)(C)[C@@H](O[C@@H]5OC[C@@H](O)[C@H](O)[C@H]5O)CC[C@@]45C[C@@]35CC[C@]21C` had an IC50 in test [2] of 4.4 µM. In addition, in test [4], the inhibition mode entry is “Active”. This compound came in with an inhibition in test [3] of 70.2%.

As a reminder, the inhibition is how much of the control response was suppressed. In general, IC50 refers to the concentration needed to halve the response being measured. Higher therefore signals weaker potency in that assay.
